From ChEMBL document CHEMBL5104154, “Thiamine analogues as inhibitors of pyruvate dehydrogenase and discovery of a thiamine analogue with non-thiamine related antiplasmodial activity” (RSC Med Chem, 2022)
One block for each compound: values may come before it. The source made the active and inactive calls. The rule behind the calls is not given here.

How the values were obtained:
[1] = Selectivity index, ratio of IC50 for cytotoxicity against human HFF cells to IC50 for antiplasmodial activity against chloroquine-sensitive Plasmodium falciparum 3D7; format: toxicity, cell-based; conditions: read-out: Ratio IC50
[2] = Cytotoxicity against human HFF cells assessed as inhibition of cell proliferation incubated for 96 hrs by SYBR-based fluorescence assay; format: toxicity
Method in brief: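 Human foreskin fibroblasts exposed to compounds up to the highest concentration that solubility allowed.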

Pyruvate decarboxylase = target: T1, Pyruvate decarboxylase (Zymomonas mobilis subsp. mobilis, UniProt P06672); assay: Inhibition of Zymomonas mobilis pyruvate decarboxylase incubated for 3 mins using pyruvate as substrate in presence of TPP by spectrophotometric analysis
T1 sequence (P06672 whole entry): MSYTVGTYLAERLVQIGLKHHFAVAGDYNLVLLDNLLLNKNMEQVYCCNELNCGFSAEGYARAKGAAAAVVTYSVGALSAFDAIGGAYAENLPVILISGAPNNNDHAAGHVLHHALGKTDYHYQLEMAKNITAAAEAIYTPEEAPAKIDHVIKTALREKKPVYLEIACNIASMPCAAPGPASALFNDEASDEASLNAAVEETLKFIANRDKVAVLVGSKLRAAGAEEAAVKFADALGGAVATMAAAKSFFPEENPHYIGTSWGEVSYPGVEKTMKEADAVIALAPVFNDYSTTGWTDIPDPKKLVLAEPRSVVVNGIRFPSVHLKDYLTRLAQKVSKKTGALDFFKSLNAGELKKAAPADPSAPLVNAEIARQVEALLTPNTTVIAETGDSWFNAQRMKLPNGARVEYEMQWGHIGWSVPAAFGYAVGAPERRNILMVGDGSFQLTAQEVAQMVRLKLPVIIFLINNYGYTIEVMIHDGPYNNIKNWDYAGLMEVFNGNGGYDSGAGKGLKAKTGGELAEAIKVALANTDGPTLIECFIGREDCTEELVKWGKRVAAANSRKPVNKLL

Plasmodium falciparum [3] = assay: Antiplasmodial activity against chloroquine-sensitive Plasmodium falciparum 3D7 assessed as inhibition of parasite proliferation in presence of 2.2 to 220 uM folic acid by SYBR-based fluorescence assay; format: functional, organism-based
Plasmodium falciparum [4] = assay: Antiplasmodial activity against chloroquine-sensitive Plasmodium falciparum 3D7 overexpressing GFP-tagged plasmodium falciparum TPK assessed as inhibition of parasite proliferation in presence of 2.97 uM thiamine by SYBR-based fluorescence assay; format: functional, organism-based

Compound: Cc1ncc(Cn2cc(CCOC(=O)c3cccc(Cl)c3)nn2)c(N)n1
selectivity ratio [1]: > 3.2
IC50 at 96 h [2]: > 200 µM

Compound: Cc1ncc(Cn2cc(CCOC(=O)c3ccccc3)nn2)c(N)n1
IC50 at 96 h [2]: > 200 µM

Ki (Pyruvate decarboxylase): 300 µM
Compound: Cc1ncc(Cn2cc(CCO)nn2)c(N)n1

Compound: COc1ncnc(NS(=O)(=O)c2ccc(N)cc2)c1OC
Activity (Plasmodium falciparum [3]): Active

Compound: Cc1ncc(C[n+]2csc(CCO)c2C)c(O)n1
Activity (Plasmodium falciparum [4]): Active

Ki (Pyruvate decarboxylase): 3e-05 µM
Compound: Cc1ncc(Cn2cc(CCOP(=O)(O)OP(=O)(O)O)nn2)c(N)n1

Compound: Cc1ncc(Cn2cc(CCO)nn2)c(NCc2ccc(Br)cc2)n1
IC50 at 96 h [2]: 98 µM
